Tests used:
Format in all cases: nucleic-acid assay
Nucleic Acid [1] = experiment: Association constant for binding to AATT 28-mer AATT hairpin
Procedure, shortened: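 Fluorometric equilibrium titration at 20 °C in 50 mM Tris, 100 mM NaCl, pH 7.5. A fixed 0.7-1.6 nM dye in a silanized quartz cuvette was titrated with excess 28-mer T4-looped AATT hairpin (3.54 μM stock). The rise in fluorescence was fitted to the quadratic binding equation, with dilution taken into account. Above about 4 × 10^9 M^-1, dye concentration was an extra fitting parameter.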

Nucleic Acid [2] = experiment: Kinetically Defined Association Constant for 28-mer AATT hairpin.
Procedure, shortened: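 Stopped-flow fluorescence at 20 °C, pH 7.5 (50 mM Tris, 0.1 M NaCl). 2 nM dye was mixed with excess 28-mer AATT hairpin, with excitation at 366 nm and emission through a 418 nm cutoff filter. Inverse time constants from monoexponential traces versus concentration gave kon. koff came from dissociation with excess poly[d(A-5BrU)]. Kkin = kon/koff.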

Nucleic Acid [3] = experiment: Association constant for binding to AATT duplex
Procedure, shortened: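 Fluorometric equilibrium titration at 20 °C in 50 mM Tris, 100 mM NaCl, pH 7.5. The fluorescence increase was fitted to the quadratic binding equation, with dilution corrected.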

For CN1CCN(c2ccc3[nH]c(-c4ccc5[nH]c(-c6ccc(O)cc6)nc5c4)nc3c2)CC1, the Ka (Nucleic Acid [1]) was 5.2e-08 M⁻¹, the Kkin (Nucleic Acid [2]) was 5.9e-08 M⁻¹ and the Ka (Nucleic Acid [3]) was 4.1e-08 M⁻¹.
